The text below walks through data of PubChem BioAssay.

Calls of active or inactive are those of the source.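 How the source made its calls, unless noted: active means GFP response above 150% of the DMSO level; inconclusive means fewer than 70 events counted for a yeast strain; inactive means the rest.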

A short description of assay [1]: hit retest on RPL19A-GFP reporter strain – cell-based, S. cerevisiae, flow cytometry, cherry picks, mother/daughter gates, confirmation (AID 2270;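 active means GFP response below 50% of the DMSO control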). The conditions noted are these: 3 h, at 10 µM, stronger effect = lower value, 100 = same GFP as DMSO wells. On the technique in general: In flow cytometry, cells or beads pass a laser one at a time.
A short description of assay [2]: yeast TOR pathway reporter LAP4-GFP change – cell-based, cherry picks, flow cytometry, mother/daughter gates, confirmation (AID 2271;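 active means GFP response above 150% of the DMSO control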;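 further: ratio of sample to DMSO plate mean so 100% equals DMSO level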). The conditions noted are these: S. cerevisiae LAP4-GFP strain, 3 h, at 10 µM, stronger effect = higher value, 100 means same as DMSO control. An outline of the steps: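 System: GFP-fusion yeast strain | Input: Yeast cells seeded at OD600 of 0.2 | Technique: HT flow cytometry, GFP fluorescence channel | Read-out: % GFP response vs DMSO | Dosing: Single test-compound dose, 10 µM final | Controls: Positive rapamycin (400 ng/mL), negative DMSO | Times: 3 h treatment at 30 °C with rotation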

Assay [3] is described as follows: TOR pathway reporter MEP2-GFP, retest of hits – S. cerevisiae, flow cytometry GFP, cherry picks, confirmation (AID 2272;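 active means GFP response above 150% of the DMSO control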;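 further: ratio of well signal to plate DMSO mean so 100% equals DMSO level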). The conditions noted are these: S. cerevisiae MEP2-GFP strain, 3 h, at 10 µM, stronger effect = higher value.
Assay [4] is described as follows: yeast AGP1-GFP fluorescence change, single-dose – cell-based, flow cytometry, S. cerevisiae, cherry picks, confirmation (AID 2273).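 Further: median GFP channel fluorescence over the whole cell population gate.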 The conditions noted are these: S. cerevisiae AGP1-GFP strain, 3 h, at 10 µM.
Assay [5] is described as follows: TOR pathway CIT2 reporter hit retest – S. cerevisiae, GFP fusion, cherry picks, mother/daughter gates, confirmation (AID 2274). The conditions noted are these: S. cerevisiae CIT2-GFP strain, flow cytometry, 3 h, at 10 µM, stronger effect = higher value.
The mark [6] stands for this setting: measured here: daughter cell gate.
Setting [7] is: measured here: mother cell gate.
Setting [8] is: measured here: daughter cell gate response.
Setting [9] is: measured here: mother cell gate response.

As to `Oc1cccc(/C=N/c2c(-c3ccco3)nc3ccccn23)c1`, the GFP response vs DMSO was 96.6% (inactive) in assay [1], 96.2% in assay [1] (setting [6]), 96.9% in assay [1] (setting [7]) and 97.5% (inactive) in assay [3]. For the same molecule, the GFP response relative to DMSO was 96.5% (inactive) in assay [2], 97.9% in assay [2] (setting [8]) and 94.6% in assay [2] (setting [9]). For the same molecule, the GFP response, % of DMSO is 97.1% (inactive) in assay [4], 96.4% (inactive) in assay [5], 98.3% in assay [5] (setting [6]) and 94.5% in assay [5] (setting [7]).
Consider `Cc1[nH][nH]c(=O)c1C(c1ccc(N(C)C)c(Br)c1)c1c(C)[nH][nH]c1=O`, for which the GFP response vs DMSO was 99.3% (inactive) in assay [1], 98% in assay [1] (setting [6]), 99.2% in assay [1] (setting [7]) and 104% (inactive) in assay [3]. Also, the GFP response relative to DMSO was 116% (inactive) in assay [2], 115% in assay [2] (setting [8]) and 114% in assay [2] (setting [9]). Besides, the GFP response, % of DMSO in assay [4] is 105% (inactive); in assay [5] it was 96.4% (inactive); in assay [5] (setting [6]), 96.4%; in assay [5] (setting [7]), 94.5%.
Regarding `CCc1nnc(NC(=O)c2ccc(S(=O)(=O)N(C)Cc3ccccc3)cc2)o1`, the GFP response vs DMSO was 99% (inactive) in assay [1], 99.5% in assay [1] (setting [6]), 98.5% in assay [1] (setting [7]) and 104% (inactive) in assay [3]. The GFP response relative to DMSO was 103% (inactive) in assay [2], 106% in assay [2] (setting [8]) and 103% in assay [2] (setting [9]). The GFP response, % of DMSO in assay [4] is 103% (inactive); in assay [5] it was 103% (inactive); in assay [5] (setting [6]), 99.7%; in assay [5] (setting [7]), 105%.
As to `COc1ccc(N=Cc2nc(-c3ccccc3)oc2OC(C)=O)cc1`, the GFP response vs DMSO is 100% (inactive) in assay [1], 99.1% in assay [1] (setting [6]), 101% in assay [1] (setting [7]) and 95.4% (inactive) in assay [3]. Further, the results for the GFP response relative to DMSO in assay [2], in assay [2] (setting [8]) and in assay [2] (setting [9]) were 107% (inactive), 96.5% and 111%, respectively. The GFP response, % of DMSO was 94% (inactive) in assay [4], 90.7% (inactive) in assay [5], 90.9% in assay [5] (setting [6]) and 88.6% in assay [5] (setting [7]).
`Brc1cc(Br)c2nc(-c3cccs3)ccc2c1`: the GFP response vs DMSO in assay [1] is 97.4% (inactive); in assay [1] (setting [6]), 99.1%; in assay [1] (setting [7]) it was 96.7%; in assay [3] it was 101% (inactive). Also, the GFP response relative to DMSO in assay [2] is 99.5% (inactive); in assay [2] (setting [8]), 99.1%; in assay [2] (setting [9]), 98.4%. Moreover, the GFP response, % of DMSO in assay [4] was 98.2% (inactive); in assay [5] it was 100% (inactive); in assay [5] (setting [6]) it was 97.4%; in assay [5] (setting [7]) it was 99.3%.
For `O=C(Oc1c(Cl)cc(Cl)c2cccnc12)c1cccc([N+](=O)[O-])c1`, the GFP response vs DMSO in assay [1] was 106% (inactive); in assay [1] (setting [6]), 92.9%; in assay [1] (setting [7]) it was 108%; in assay [3] it was 133% (inactive). Also, the GFP response relative to DMSO in assay [2] was 244% (active); in assay [2] (setting [8]), 183%; in assay [2] (setting [9]), 236%. Besides, the GFP response, % of DMSO in assay [4] is 101% (inactive); in assay [5], 134% (inactive); in assay [5] (setting [6]), 121%; in assay [5] (setting [7]) it was 131%.
Take `CCOC(=O)c1csc(Nc2nc3ccc(F)cc3s2)n1`: the GFP response vs DMSO in assay [1] is 94.6% (inactive); in assay [1] (setting [6]), 95.2%; in assay [1] (setting [7]) it was 94.2%; in assay [3], 99% (inactive). The GFP response relative to DMSO in assay [2] is 103% (inactive); in assay [2] (setting [8]), 102%; in assay [2] (setting [9]), 104%. The GFP response, % of DMSO is 93.4% (inactive) in assay [4], 95.9% (inactive) in assay [5], 97.4% in assay [5] (setting [6]) and 95.6% in assay [5] (setting [7]).
Regarding `COc1ccc(-c2ccc(S(=O)(=O)N3CCOCC3)cc2)cc1`, the GFP response vs DMSO in assay [1] is 95.4% (inactive); in assay [1] (setting [6]) it was 93.9%; in assay [1] (setting [7]) it was 95.7%; in assay [3], 99% (inactive). Also, the GFP response relative to DMSO was 107% (inactive) in assay [2], 106% in assay [2] (setting [8]) and 107% in assay [2] (setting [9]). Besides, the GFP response, % of DMSO in assay [4] was 100% (inactive); in assay [5], 100% (inactive); in assay [5] (setting [6]), 97.4%; in assay [5] (setting [7]), 102%.
As for `Cc1ccc2[nH]cc(/C=C/c3cc[n+](C)cc3)c2c1`, the GFP response vs DMSO in assay [1] was 106% (inactive); in assay [1] (setting [6]), 106%; in assay [1] (setting [7]), 105%; in assay [3] it was 170% (inactive). Also, the GFP response relative to DMSO in assay [2] was 153% (active); in assay [2] (setting [8]), 156%; in assay [2] (setting [9]) it was 154%. Also, the GFP response, % of DMSO in assay [4] is 116% (inactive); in assay [5] it was 147% (inactive); in assay [5] (setting [6]), 156%; in assay [5] (setting [7]) it was 140%.
On to `COc1ccc(-c2nn(-c3ccccc3)cc2C(=O)N/N=C/c2ccc([N+](=O)[O-])o2)cc1`, for which the GFP response vs DMSO in assay [1] was 103% (inactive); in assay [1] (setting [6]), 103%; in assay [1] (setting [7]) it was 103%; in assay [3] it was 100% (inactive). Moreover, the GFP response relative to DMSO in assay [2] was 84.2% (inactive); in assay [2] (setting [8]), 92.5%; in assay [2] (setting [9]), 92.1%. The GFP response, % of DMSO in assay [4] was 96.7% (inactive); in assay [5], 113% (inactive); in assay [5] (setting [6]), 110%; in assay [5] (setting [7]), 115%.
As for `O=C(Nc1nnc(-c2ccc(F)cc2)o1)c1cccc([N+](=O)[O-])c1`, the GFP response vs DMSO in assay [1] is 102% (inactive); in assay [1] (setting [6]), 97%; in assay [1] (setting [7]), 101%; in assay [3] it was 110% (inactive). The figures for the GFP response relative to DMSO in assay [2], in assay [2] (setting [8]) and in assay [2] (setting [9]) were 157% (active), 169% and 152%, respectively. Besides, the GFP response, % of DMSO is 97% (inactive) in assay [4], 101% (inactive) in assay [5], 103% in assay [5] (setting [6]) and 99.3% in assay [5] (setting [7]).
`Cn1cc(/C=C/c2cc[n+](C)cc2)c2cc(F)ccc21`: the GFP response vs DMSO in assay [1] is 102% (inactive); in assay [1] (setting [6]) it was 102%; in assay [1] (setting [7]) it was 102%; in assay [3] it was 134% (inactive). Moreover, the GFP response relative to DMSO in assay [2] was 115% (inactive); in assay [2] (setting [8]) it was 117%; in assay [2] (setting [9]), 116%. The GFP response, % of DMSO was 103% (inactive) in assay [4], 115% (inactive) in assay [5], 116% in assay [5] (setting [6]) and 114% in assay [5] (setting [7]).
Take `O=C(Nc1nc(-c2ccccc2)cs1)c1ccc(Br)o1`: the GFP response vs DMSO in assay [1] was 102% (inactive); in assay [1] (setting [6]), 101%; in assay [1] (setting [7]), 101%; in assay [3], 99% (inactive). The GFP response relative to DMSO was 106% (inactive) in assay [2], 101% in assay [2] (setting [8]) and 108% in assay [2] (setting [9]). The GFP response, % of DMSO in assay [4] is 94.9% (inactive); in assay [5], 108% (inactive); in assay [5] (setting [6]) it was 105%; in assay [5] (setting [7]), 107%.
Turning to `Cc1[nH]n(-c2ccccc2)c(=O)c1/C=N/Nc1nncc(-c2ccccc2)n1`, the GFP response vs DMSO is 88.1% (inactive) in assay [1], 85.8% in assay [1] (setting [6]), 88.9% in assay [1] (setting [7]) and 108% (inactive) in assay [3]. Also, the GFP response relative to DMSO in assay [2] is 149% (inactive); in assay [2] (setting [8]), 137%; in assay [2] (setting [9]), 151%. Also, the GFP response, % of DMSO in assay [4] was 110% (inactive); in assay [5], 86% (inactive); in assay [5] (setting [6]), 84.1%; in assay [5] (setting [7]), 83.8%.
Regarding `COc1ccc(NC(=O)COC(=O)c2ccco2)c([N+](=O)[O-])c1`, the GFP response vs DMSO is 99.5% (inactive) in assay [1], 98.5% in assay [1] (setting [6]), 96.7% in assay [1] (setting [7]) and 108% (inactive) in assay [3]. In addition, the GFP response relative to DMSO in assay [2] is 103% (inactive); in assay [2] (setting [8]) it was 99.3%; in assay [2] (setting [9]), 102%. In addition, the GFP response, % of DMSO in assay [4] is 98.9% (inactive); in assay [5] it was 99.3% (inactive); in assay [5] (setting [6]), 92.7%; in assay [5] (setting [7]), 98%.
As for `CN(C)c1ccc(/C=C/c2cc[n+](C)cc2)cc1`, the GFP response vs DMSO was 111% (inactive) in assay [1], 109% in assay [1] (setting [6]), 109% in assay [1] (setting [7]) and 215% (active) in assay [3]. Besides, the GFP response relative to DMSO in assay [2] was 160% (active); in assay [2] (setting [8]) it was 168%; in assay [2] (setting [9]) it was 159%. In addition, the GFP response, % of DMSO is 109% (inactive) in assay [4], 149% (inactive) in assay [5], 129% in assay [5] (setting [6]) and 134% in assay [5] (setting [7]).
With `O=C1C(Cl)=C(NCCc2ccccc2)C(=O)N1CCc1ccccc1`, the GFP response vs DMSO was 103% (inactive) in assay [1], 103% in assay [1] (setting [6]), 104% in assay [1] (setting [7]) and 112% (inactive) in assay [3]. The figures for the GFP response relative to DMSO in assay [2], in assay [2] (setting [8]) and in assay [2] (setting [9]) were 106% (inactive), 107% and 101%, respectively. The GFP response, % of DMSO in assay [4] is 103% (inactive); in assay [5], 106% (inactive); in assay [5] (setting [6]), 106%; in assay [5] (setting [7]) it was 106%.
